According to the EternaBench riboswitch data:

System: MS2 coat protein
Experiment: apparent Kd, MS2 coat protein; higher = weaker binding; RNA-MaP array
Procedure, shortened: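 Apparent Kd is the median of per-cluster binding-curve fits for designed RNAs transcribed from sequenced DNA templates on an Illumina sequencing chip. The RNAs were incubated at room temperature with fluorescently labeled MS2 coat protein at 1.5 nM to 3 μM, with or without input ligand, and designs measured on fewer than 10 clusters were excluded.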

[1] = designed as: OFF switch for flavin mononucleotide, no ligand
[2] = ligand present: flavin mononucleotide, designed as: OFF switch for flavin mononucleotide
[3] = designed as: ON switch for flavin mononucleotide, no ligand
[4] = ligand present: flavin mononucleotide, designed as: ON switch for flavin mononucleotide
[5] = designed as: OFF switch for theophylline, no ligand
[6] = ligand present: theophylline, designed as: OFF switch for theophylline

Sequence	apparent Kd [1] [nM]	apparent Kd [2] [nM]	apparent Kd [3] [nM]	apparent Kd [4] [nM]	also measured
UGUCCCACGCAAGUACAUGAGGAUCACCCAUGUCUGAACCAGAGAAGGAGAGUUAUACUGGAAAUCUAGGAUAUCUGACAGACU	43.3	50.5			
AAACAUGAGGAUCACCCAUGUAGAAUAAUCAGACGUUUGAACAGAAGGUGAAAACAAAUAAAACUCAAGGAUAUGUAACUAAAA			65.6	52.5	
UAGGUGCUAGGAGGAUAUUGUGAAUUUAAUUUUCAAGAAGGCCUGAACAGACUGCACAUGAGGAUCACCCAUGUAUCCAACGUC	17.2	11.7			
ACGGGUGACAAGAAGGGCUAGGUAACAUGCCGUAGACUAGAAUAACAUGAGGAUCACCCAUGUAAGCAGGAUAUUGUAUAAUAA			156	52.8	
CUUCGGCCCAGGGAGAUGACCACAUGAGGAUCACCCAUGUACAGAAGGAGUAUCGGUAGGCCAUACUAGGAUAUGUGAAUAGAC			25.8	31.4	
ACGUAGUGCCGAGGAUAUGUAACAUGAGGAUCACCCAUGUUCUCUAACAGGUCGAUUUUAAGCACACAGAAGGCGGGUGUUGAU	11.3	11.8			
GUCGGAGUGGAGAAGGCGCCAACGUAAGCGCGGCGAGGAUAUCCCUACCCUACAUGAGGAUCACCCAUGUCGACGAGAGUAUCG			11.3	7.99	
ACUCCGUCGUAGAAGGGAAAAUGCUUGGCGUCUCUCGGGUACAUGAGGAUCACCCAUGUUACGGUUCAGGAUAUACAGACUGCU	10.5	10.6			
UACAUGAGGAUCACCCAUGUGGUCAGGUUAUCCCGGACGGGAAGAAGGAUAAGAGAGUAACAUUUAUAGGAUAUUCGCCUCAUU			57.8	48.9	
UCGAACUAACAAGGAUAUACGCGGGUCGAAACGGUAGAAGGUGUCAACGGUAUCUCACAUGAGGAUCACCCAUGUCGGCAGGGA	135	103			
UAGGUUCUAGUUUCUGCACAUGAGGAUCACCCAUGUUUAGUAAAGGAUAUCACGGUAAGUCGACGUGAGAAGGUUACGUUAGGG	33.6	37			
AGACCGGCUCAGGAUAUGUACAGGACAUACUCAACAGAAGGGAGUACAUGAGGAUCACCCAUGUCUGGGUAGAU	488	371			
AAACAGGAAGGAUAUACAUGAGGAUCACCCAUGUCAAAUAAAACAAAUAAGCAAGAAUGUAGAAGGACCAAAAU	17.2	12.8			
GACAGCAUCCGAGGAUAUAUGUACGUAAUCAAACCACAUGAGGAUCACCCAUGUCCUCUAGGUUCAUAGAAGGCGGUUUAGCGU	455	750			
AAAAGGGCAGGAUAUACAUGAGGAUCACCCAUGUUAAAGCCAACAAGAAGUUCCACUGGUAGAAGGGCCAUAGA	8.89	8.55			
GGUGGGUCAGGAUAUCCCACACAAUUGCGAACGCGAUGCAGGGAGAAGGGACAUGAGGAUCACCCAUGUGGGAC	54.4	64.9			
CCUAGACAUGAGGAUCACCCAUGUUAUUGUCUUCAAGGAUAUCGAUGUCUCUCAUAGGCACGAGAAGGUGACUCCU			85.2	67.1	
CUCCCAAACAAGAAGGGCGUCGAGUACGGUGAACUUGCCACAUAACAUGAGGAUCACCCAUGUACGCAGGAUAUUGGAGCGUUU	138	234			
CUCCUCGUAGGAUAUCGCACCGCGUACAUGAGGAUCACCCAUGUGAUUCUAUAGAUUAAGCGAGAAGGACGACAGG	376	269			
GCAAAAGCGCUCUAGAGACAUGAGGAUCACCCAUGUGUGGGUAGAAGGUCCUACGUACCAUUAAGGAAGGAUAUACACAUAUAU			1090	540	
GACUGGAGGAGAGGAUAUGCAAAGACUCUAUUCGCAGAAGGCUCGUGCGGUCAACAUGAGGAUCACCCAUGUCUGGCGACAUGC	6.26	8.62			
UGCGAUGAACCUGAUACCAGAUGUAUUUGCUCCUCGGACAACAUGAGGAUCACCCAUGUCAUCCCUUGGCAGCAGGAGCGAAAGC					apparent Kd [5]: 11.9 nM; apparent Kd [6]: 44.1 nM
GAUUUACAUGAGGAUCACCCAUGUGAGGAUAUGCCGUACAUCGCGCUCUGAGCUAGUUGCAGAAGGCACAUGAU	18.9	18.3			
UCCUAGCGACAGAAGGUAGGCAAGAGACGCCCUCAACGACAUGAGGAUCACCCAUGUGGGACCACUAAGGAUAUGUAUGCCGAC	84.6	66.5			
GCUGCACAUGAGGAUCACCCAUGUACCCUACUGAGAGGAUAUGUGAUCCGUUAGCAAUCCACAGAAGGCUCGGUUC			51.2	10.5	
CCACCCGACAUGAGGAUCACCCAUGUAGAUGAUCCUGUACCAUAGGAUAUAGGCGUAAGAGAGAUCUAGAAGGAUGUACAACCC	108	73.5			
AGACGGUUACAGGAUAUGACUACUGCUAGAGCAUCAGAAGGGUAUACAUGAGGAUCACCCAUGUCUUCACGGCG	10.1	9.62			

Sequence	apparent Kd [1] [nM]	apparent Kd [2] [nM]	apparent Kd [3] [nM]	apparent Kd [4] [nM]	also measured
CCAGAAGCAGGAUAUACAUGAGGAUCACCCAUGUUAAACAAUAUGACGAGCAUAGUCAGUAGAAGGGCAACUCA	18.8	16.1			
UUUAUACAUGAGGAUCACCCAUGUGAGGAUAUAAAGGCGGACACUGCUGUCGAUCGCUUUAGAAGGCACUGGAU	15.8	20			
GACCUCCUGCGAGCACAUGAGGAUCACCCAUGUAAGGACCUGAGAAGGCACCGUUAAGAUUGGAGUGAGGAUAUCAGGAUAUAG	23.5	19.7			
AGGCUAUGUGAGAAGGCCGAAUGCCUAUAGUGCGGAGGAUAUCAAUCAACAUGAGGAUCACCCAUGUAGCAAAUCGUAGUUCUC			84.3	60.1	
UUAGAUCGUGUCAGGAUAUCGGACCGGCCCGCCUCCGAGAAGGGACAUGAGGAUCACCCAUGUCACGGUCCAUU	7.73	7.84			
GAGGCACGGUCGGCCGCCACUACAGCAGUGGUCCGCCAAGCGAGGUACAUGAGGAUCACCCAUGUUAGGACCGGGACCUGUUUUU					apparent Kd (designed as: OFF switch for tryptophan, no ligand): 24.6 nM; apparent Kd (ligand present: tryptophan, designed as: OFF switch for tryptophan): 73.7 nM
AACAAAUGGGAAGGAUAUCGUUACAUGAGGAUCACCCAUGUCUACCUUGGGAGCGGUAGCUAUGUCGAGAAGGUCCAUGCGCGA			394	84.1	
UGCCAACAUGAGGAUCACCCAUGUCAGGAUAUCCGGGAGCACUUCAGUAGAAUCCGCUGGAGAAGGGACAUAGG	24.3	21.7			
AAAUGCAUUCGAGGAUAUGUCAUGAUGUUGUAAACAGAAGGCGAGGCAUCGACAUGAGGAUCACCCAUGUGCACAGGUAAAAGU			37.6	16.4	
CGCGACUUCAGAGGAUAUGUGCGUGUCACAUGAGGAUCACCCAUGUAAGGUUACCUACGACCGGGACAGAAGGCUGACCCAAAA			61	19.6	
CUAAAACAUGAGGAUCACCCAUGUGUUUAGCGCAGAGGAUAUUGGGAUUGGUUGCUCGCUCAAGAAGGCUGAUUGG			8.55	7.02	
GUUACAUGAGGAUCACCCAUGUGGGCUGUAUGUAGCGCACCUGAGGAUAUGGCCCGGAGGUAGGACCAGAAGGCAGCGAAGAGC	65.4	55.3			
GACAGCGAAGGAUAUACAUGAGGAUCACCCAUGUCUCACUAACGUAGCCGCGGGUAAUGUAGAAGGUCGCGAUG	191	65.4			
CGACAUUAAACAUGAGGAUCACCCAUGUGACCCUAUUGUCCAAAGGAUAUCUUAUGAAUAGAGAAAGAGAAGGUUGUAUUCCCA	241	196			
GUGACUAGCGUAAGGAUAUUCACGAGCGGCGGCUUGAAGAAGGUACAUGAGGAUCACCCAUGUAGGGUAAUCAA	41.6	44.3			
GAAUGGAAAGGAUAUCGCUGUUCUGACAUGAGGAUCACCCAUGUACGUGUUAGCUUGUUUCGAGAAGGUUCCACUC	15.6	21.8			
CAUUAUCGCGUUAGGAUAUGAACAAGAAAUCGGCUACAGAAGGAACAUGAGGAUCACCCAUGUAUGAUCAAGAC	13.1	10.7			
UGAGAUAACGCAGGAUAUCAUGCGGCAGUGUAGUGAGAAGGGCGAAUGCAAGGGUCAGACAUGAGGAUCACCCAUGUUCAUAGC	17.2	12.5			
AGCAUGACAGCAGGAUAUGCGAACAGAAAUAGUGCAGAAGGGCUUUACACAUGAGGAUCACCCAUGUCCGCAAGGAUGCGUAUG			41.1	19.4	
AUGAAGCUAAGAGAUACCAGUGACCACAGAUACAUGAGGAUCACCCAUGUCUCAAAUUGUCACCCUUGGCAGCUCACUAUCGAAG					apparent Kd (designed as: ON switch for theophylline, no ligand): 10.2 nM; apparent Kd (ligand present: theophylline, designed as: ON switch for theophylline): 9.26 nM
UAGUACAUGAGGAUCACCCAUGUCGGAGGUCGAGGACCGGUACGGCCGCCACUCGGUCAUGCCCUACGAUACGACAGGAAUCUGU					apparent Kd (designed as: ON switch for tryptophan, no ligand): 22.2 nM; apparent Kd (ligand present: tryptophan, designed as: ON switch for tryptophan): 16.8 nM
GCUACCACCGCAGGAUAUAAUCGGACACUCGUAGCGUUGCGAACAUGAGGAUCACCCAUGUCUAUUUAGAAGGGCGCAUGGGAU			78.8	42.6	
AGAUCGCUGACCGCGGGAGAUGCGCAGGAUACCAGCCUAAUGUCCGGCCCUUGGCAGCCUGUAACAUGAGGAUCACCCAUGUGAA					apparent Kd [5]: 17.1 nM; apparent Kd [6]: 31 nM
UGAGCAUCCCAGAAGGAUAUAUGGUCGUAAACAUGAGGAUCACCCAUGUUCCAUUUAGGACUCAAAUAGAAGGUCUCGGGCCAGAC			13.6	11.7	
AACGGCUGCGCGUAGGAUAUGGCCCAUCCAACAUGAGGAUCACCCAUGUGCCACGAUGAGACUUCCCAGAAGGACGGUGCGAUGAG			18.4	11.6	
UAAUCAGUGAUAGGAUAUCGUAGCUCAGAUAGGCGAGAAGGAUCUGACUCCACAUGAGGAUCACCCAUGUUGUACAUACAGGAC			19.5	17.1	
AUUAGAAUGCGAGGAUAUGGUAAAUUCAUGCAUCCAGAAGGCGCGUCAGUAGAACAUGAGGAUCACCCAUGUGAUUGUUGUGGC	22.8	26.9			
